From ChEMBL document CHEMBL1145237, “Amide derivatives of 9,11-seco-estra-1,3,5(10)-trien-11-oic acid as modified orally active estrogen agonists with moderate antagonistic activity” (Bioorg Med Chem Lett, 2005) come the findings set out here.

A value given as a limit tells only on which side of the number the result lay.

The target in assay [1] is T1, Estrogen receptor (Rattus norvegicus) (UniProt P06211+Q62986). Put plainly: Estrogenic activity in rat uterine weight assay. The class given is functional.
In assay [2] the target is T1, Estrogen receptor (Rattus norvegicus).
Assay [3] shares this target. Put plainly: Estrogenic activity as percent gain in rat uterine weight at 10 mg/kg/day. Format: functional, organism-based. In outline:
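Immature female rats were dosed orally once daily on days 28–30 of age at 10 mg/kg, with a vehicle-only control group. At autopsy on day 31, 24 h after the last dose, vaginal opening and vaginal-smear cornification were scored, and the blotted uterus was weighed fresh. Uterine gain was expressed as percent of vehicle control, as mean ± SEM of at least six observations per group.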

For another assay, the species on record is Rattus norvegicus. Put plainly: Percent inhibition of ethynylestradiol-induced uterine weight gain in ovariectomized immature rats. The settings on record: concentration not given here. Also on record: concentration or dose not given beside the values.
In assay [4] the target is T1, Estrogen receptor (Rattus norvegicus). Description: Relative binding affinity for immature rat cytosolic estrogen receptor. The class given is protein assay. A digest of the protocol: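 Rat uterine cytosol receptor (20–21-day-old animals, pH 7.4 Tris-EDTA buffer) was incubated in triplicate for 18 h at 4 °C with fixed [3H]-estradiol and graded competitor concentrations, with DMF ≤5% final. Bound ligand was separated with dextran-coated charcoal and counted. Percent bound versus log concentration was plotted, and the 50%-inhibition concentration was compared with that of estradiol to give RBA.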

The inhibition is the drop in the measured response relative to a control, in per cent. With `CCCNC(=O)C[C@@]1(C)C(C2CCc3cc(OC)ccc3C2)CC[C@@H]1OC(C)=O` (stereo not given in full), the values for the Weight in assay [1] and in assay [2] were 18.7 mg and 67.2 mg, respectively. For the same compound, the Gain in assay [3] came out at 6.63%. The compound also registered an inhibition in the assay listed under Rattus norvegicus of 26.1%. In assay [4], the RBA was below 0.001%.
On the same counts, the results for `COc1ccc2c(c1)CCC(C1CC[C@H](OC(C)=O)[C@@]1(C)CC(=O)Nc1ccccc1)C2` (stereo not given in full) are 18 mg, 69 mg, 2.91%, 11.5% and below 0.001%.
Regarding `CCCCCNC(=O)C[C@@]1(C)C(C2CCc3cc(OC)ccc3C2)CC[C@@H]1OC(C)=O` (stereo not given in full), the Weight stood at 23.7 mg in assay [1] and 75.3 mg in assay [2]. The Gain in assay [3] was determined as 35.2%. In the assay listed under Rattus norvegicus, this compound showed an inhibition of 17.2%. For the same compound, the RBA in assay [4] is below 0.001%.
For `CCCCCCCCNC(=O)C[C@@]1(C)C(C2CCc3cc(OC)ccc3C2)CC[C@@H]1OC(C)=O` (stereo not given in full) the same measures were 87 mg, 95.9 mg, 441%, 5.98% and below 0.001%.
On the same counts, the results for `COc1ccc2c(c1)CCC(C1CC[C@H](OC(C)=O)[C@@]1(C)CC(=O)NCCc1ccccc1)C2` (stereo not given in full) are 19 mg, 73 mg, 8.57%, 6.41% and below 0.001%.
For `COc1ccc2c(c1)CCC(C1CC[C@H](OC(C)=O)[C@@]1(C)CC(=O)NCc1ccccc1)C2` (stereo not given in full) the same measures were 74.4 mg, 87.7 mg, 362%, 14% and below 0.001%.
For `CCCCCCCCCCCCNC(=O)C[C@@]1(C)C(C2CCc3cc(OC)ccc3C2)CC[C@@H]1OC(C)=O` (stereo not given in full), the figures for the Weight in assay [1] and in assay [2] were 82.4 mg and 90 mg, respectively. In addition, the Gain in assay [3] is 412%. Moreover, the inhibition in the assay listed under Rattus norvegicus came out at 11.7%. In assay [4], this compound had an RBA below 0.001%.
On the same counts, the results for `COc1ccc(NC(=O)C[C@@]2(C)C(C3CCc4cc(OC)ccc4C3)CC[C@@H]2OC(C)=O)cc1` (stereo not given in full) are 70.7 mg, 77.5 mg, 282%, 20.2% and below 0.001%.
For `COc1ccc2c(c1)CCC(C1CC[C@H](OC(C)=O)[C@@]1(C)CC(=O)NCCCc1ccccc1)C2` (stereo not given in full), the Weight came to 74.3 mg in assay [1] and 83.6 mg in assay [2]. The compound also had a Gain in assay [3] of 422%. The inhibition in the assay listed under Rattus norvegicus stood at 10%. This compound gave an RBA in assay [4] below 0.001%.
On the same counts, the results for `COc1cccc(NC(=O)C[C@@]2(C)C(C3CCc4cc(OC)ccc4C3)CC[C@@H]2OC(C)=O)c1` (stereo not given in full) are 84.9 mg, 86 mg, 428%, 15.6% and below 0.001%.
Take `CCCCNC(=O)C[C@@]1(C)C(C2CCc3cc(OC)ccc3C2)CC[C@@H]1OC(C)=O` (stereo not given in full): the Weight in assay [1] was determined as 40.7 mg; in assay [2] it was 70.9 mg. This compound showed a Gain in assay [3] of 133%. Further, the inhibition in the assay filed under Rattus norvegicus was 22.1%. Also, the RBA in assay [4] was below 0.001%.
